# ChEMBL document CHEMBL1159388, “Steroidal glycosides from the rhizomes of Dioscorea spongiosa” (2003)
# Where a SMILES comes first, the peptide text is derived from it. Bridges are numbered along the chain shown (N, C = ends). [ ]: non-standard residue; d: D form. Asu = N[C@@H](CCCCCC(=O)O)C(=O)O
# What was measured:
# Type in all cases: functional
# [1] = Antiosteoporotic activity in mouse parietal bone assessed as inhibition of parathyroid hormone induced bone resorption by measuring 45Ca release at 200 uM by scintillation counting; design: scale not given: the % may be the effect or the level left
# Procedure, shortened: (§1)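 Mice aged 2 days received 45CaCl2 (2 μCi) subcutaneously; parietal bones were taken 2 days later and cultured on grids at the gas-liquid interface. Medium was Ham's F-12 with NaHCO3, 1.0 mM CaCl2 and 5% heat-inactivated horse serum, at 37 °C under 5% CO2. After 24 h preculture, bones were exposed to PTH (2×10^-9 M final) plus sample for 6 days, medium changed at day 3. Four bones per group.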
# [2] = Antiosteoporotic activity in mouse parietal bone assessed as inhibition of parathyroid hormone induced bone resorption by measuring 45Ca release at 20 uM by scintillation counting; design: scale not given: the % may be the effect or the level left; procedure, shortened: as §1
# [3] = Antiosteoporotic activity in mouse parietal bone assessed as inhibition of parathyroid hormone induced bone resorption at 200 uM; procedure, shortened: as §1
# [4] = Antiosteoporotic activity in mouse parietal bone assessed as inhibition of parathyroid hormone induced bone resorption by measuring 45Ca release by scintillation counting; design: scale not given: the % may be the effect or the level left; procedure, shortened: as §1
Compound,Activity [1] [%],Activity [2] [%],inhibition (INH) [3] [%],Activity [4] [%]
C=C[C@@H](CCCCC)O[C@H]1O[C@H](CO[C@@H]2OC[C@H](O)[C@H](O)[C@H]2O)[C@@H](O)[C@H](O)[C@H]1O,20.7,23.8,61.6,
CC(C)C[C@H](NC(=O)[C@H](CCCCN)NC(=O)CNC(=O)[C@H](CC(C)C)NC(=O)[C@@H](NC(=O)[C@@H]1CCCCCC(=O)N[C@@H](CO)C(=O)N[C@@H](CC(N)=O)C(=O)N[C@@H](CC(C)C)C(=O)N[C@@H](CO)C(=O)N[C@@H]([C@@H](C)O)C(=O)N1)C(C)C)C(=O)N[C@@H](CO)C(=O)N[C@@H](CCC(N)=O)C(=O)N[C@@H](CCC(=O)O)C(=O)N[C@@H](CC(C)C)C(=O)N[C@@H](Cc1cnc[nH]1)C(=O)N[C@@H](CCCCN)C(=O)N[C@@H](CC(C)C)C(=O)N[C@@H](CCC(N)=O)C(=O)N[C@H](C(=O)N[C@@H](Cc1ccc(O)cc1)C(=O)N1CCC[C@H]1C(=O)N[C@@H](CCCNC(=N)N)C(=O)N[C@H](C(=O)N[C@@H](CC(=O)O)C(=O)N[C@H](C(=O)NCC(=O)N[C@@H](C)C(=O)NCC(=O)N[C@H](C(=O)N1CCC[C@H]1C(N)=O)[C@@H](C)O)C(C)C)[C@@H](C)O)[C@@H](C)O [ELCITONIN] (SNLST[Asu]VLGKLSQELHKLQTYPRTDVGAGTP-NH2; lactam N-6),,,,18.4
CC(=O)[C@H]1[C@@H](OC(=O)CCC(C)CO[C@@H]2O[C@H](CO)[C@@H](O)[C@H](O)[C@H]2O)C[C@H]2[C@@H]3CC=C4C[C@@H](O[C@@H]5O[C@H](CO)[C@@H](O[C@@H]6O[C@@H](C)[C@H](O)[C@@H](O)[C@H]6O)[C@H](O)[C@H]5O[C@@H]5O[C@@H](C)[C@H](O)[C@@H](O)[C@H]5O)CC[C@]4(C)[C@H]3CC[C@@]21C (stereo partly drawn) [HYPOGLAUCIN G],19.2,22.8,66.7,
CO[C@]1(CC[C@@H](C)CO[C@@H]2O[C@H](CO)[C@@H](O)[C@H](O)[C@H]2O)O[C@H]2C[C@H]3[C@@H]4CC=C5C[C@@H](O[C@@H]6O[C@H](CO)[C@@H](O[C@@H]7O[C@@H](C)[C@H](O)[C@@H](O)[C@H]7O)[C@H](O)[C@H]6O[C@@H]6O[C@@H](C)[C@H](O)[C@@H](O)[C@H]6O)CC[C@]5(C)[C@H]4CC[C@]3(C)[C@H]2[C@@H]1C [METHYLPROTODIOSCIN],17.4,24.9,89.9,
CC(C)CC[C@H](O)[C@@H](C)[C@H]1[C@@H](O[C@@H]2O[C@H](CO)[C@@H](O)[C@H](O)[C@H]2O)C[C@H]2[C@@H]3CC=C4C[C@@H](O[C@@H]5O[C@H](CO)[C@@H](O[C@@H]6O[C@@H](C)[C@H](O)[C@@H](O)[C@H]6O)[C@H](O)[C@H]5O[C@@H]5O[C@@H](C)[C@H](O)[C@@H](O)[C@H]5O)CC[C@]4(C)[C@H]3CC[C@]12C [SPONGIOSIDES A],17.1,30.9,63.6,
